# Target: Adenosine receptor A2a (Homo sapiens, UniProt P29274)
# Test: Displacement of [3H]ZM241385 from human AA2AR expressed in HEK293T cells after 2 hrs by liquid scintillation counter
# Summary of the method: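 Membranes of HEK293T cells stably expressing AA2AR (40 µg protein) incubated with 1.7 nM (final) [3H]ZM241385 in 50 mM Tris·HCl pH 7.4, 2 h at 25 °C with shaking. Nonspecific binding defined with 100 µM CGS21680. Filtered over GF/B, washed three times with ice-cold buffer. Compounds giving ≥50% inhibition at 10 µM went to concentration-response curves. pKi values, n=3 in duplicate.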
# Sequence of Adenosine receptor A2a (P29274 whole entry): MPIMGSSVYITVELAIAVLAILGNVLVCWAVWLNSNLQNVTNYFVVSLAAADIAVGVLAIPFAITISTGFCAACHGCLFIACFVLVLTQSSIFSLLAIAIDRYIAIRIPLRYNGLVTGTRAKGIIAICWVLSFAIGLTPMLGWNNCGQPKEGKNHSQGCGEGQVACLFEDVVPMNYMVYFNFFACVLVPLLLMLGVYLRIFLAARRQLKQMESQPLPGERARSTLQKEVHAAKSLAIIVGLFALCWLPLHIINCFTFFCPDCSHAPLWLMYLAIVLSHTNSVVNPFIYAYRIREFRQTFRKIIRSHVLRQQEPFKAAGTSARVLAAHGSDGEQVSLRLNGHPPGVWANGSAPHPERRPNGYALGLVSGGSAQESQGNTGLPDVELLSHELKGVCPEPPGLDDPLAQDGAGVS
row,Ki,SMILES
1,5.01 µM,COc1cc(CN=Nc2ncnc3sc4c(c23)CCCC4)ccc1O
2,5.01 µM,N#CC(N=Nc1ccc(S(N)(=O)=O)cc1)c1nc2ccccc2[nH]1 (configuration not stated)

# — BindingDB's records for doi:10.1021/jm300280e (Radboud University Nijmegen Medical Centre, 2012)
